# Only some compounds are listed: those with a hit (about 4% of all), similar ones and a draw of the others.
# FGF22 binding: shifts melting point of recombinant human FGF22 | 340,000 compounds, 1.5% hits | Q9HCT0 | AID 651658 | activity (Tm shift, normalised), % at 9.99 µM | recombinant FGF22 thermal shift, SYPRO orange fluorescence; percent of sucrose octasulfate shift, DMSO zero;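 active means mean Tm shift, scaled 0 neutral to 100 positive control, at about 1.3% or above, every replicate too, limit read from the data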
# Target sequence (Q9HCT0 whole entry, looked up): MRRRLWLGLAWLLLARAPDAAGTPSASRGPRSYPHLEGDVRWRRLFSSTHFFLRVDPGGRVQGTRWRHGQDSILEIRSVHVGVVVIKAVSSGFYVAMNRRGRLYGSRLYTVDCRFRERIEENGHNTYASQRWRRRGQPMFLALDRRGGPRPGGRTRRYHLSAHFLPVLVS
# Statin myotox sup: suppression of simvastatin myotoxicity | rescue of ATP level, % at 7.49 µM | AID 602340 | C2C12 myotubes + simvastatin, ATP luminescence, 48 h; scaled: DMSO 0, geranylgeraniol control 100 | 330,000 compounds, 0.78% hits;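 active means mean ATP rescue above about 67%, or every replicate alone reaching that limit, limit read from the data, passing the limit was not always enough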;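 further: myotubes were challenged with 10 µM simvastatin during compound exposure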
# E-sel inducer: E-selectin induction on HUVECs; HUVEC E-selectin immunofluorescence imaging; normalized: neutral wells 0, TNF-alpha wells 100; activation, % at 7.58 µM; 260,000 compounds, 0.37% hits;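 active means mean E-selectin-positive cell signal at least 10% of the positive control, reached in at least 60% of replicates, without over 20% cell loss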
#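 Material: HUVEC primary endothelial cells; Amount: 3,000 cells per well; Dosing: single concentration; Medium: EGM-2 growth medium on 0.1% gelatin-coated wells; Read-out basis: percent E-selectin-positive cells; Signal: immunofluorescence imaging; Control set: TNF-alpha, DMSO.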
# FN deposition inh: fibronectin deposition inhibition; AH1F fibroblasts, Alexa488-fibronectin deposition fluorescence, overnight; inhibition, % at 12.6 µM; 350,000 compounds, 0.086% hits; AID 743247;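 active means mean inhibition across replicates of 30% or more, regardless of how many single replicates reach that level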;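 further: positive control wells lacked labelled fibronectin entirely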
#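 Assay system: AH1F fibroblasts assembling fluorescent fibronectin matrix; Amount: 10000 AH1F cells per well; Buffer or medium: DMEM, 2% serum; Probe or stimulus: Alexa488-fibronectin, 24 nM final in well; Doses: single compound dose, delivered by pin transfer; Incubation: 1 h adhesion, overnight exposure; Measured by: fluorescence 485/525 nm; Read-out: fibronectin deposition inhibition.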
# rRNA inh HTS: selective bacterial rRNA inhibition in E. coli; E. coli WT GFP vs humanized-ribosome RFP mutants, fluorescence, 24 h; stronger effect = lower value; DMSO median 0, no signal -100; GFP signal change (wild-type ribosome), % (test concentration not listed); 350,000 compounds, 1.6% hits;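 active means significant combined selectivity score with lowered wild-type GFP, culture density cut under 30%, mutant RFP and density less affected; inactive means any of these conditions unmet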
# SIRT5 inh: inhibitors of human sirtuin-5 desuccinylase; AID 652115; Purified SirT5, succinyl-peptide AMC, trypsin-coupled fluorescence; 330,000 compounds, 1.1% hits; inhibition, % at 15 µM; Q9NXA8; in the data active means inhibition above about 15%
# Target sequence (Q9NXA8 whole entry, looked up): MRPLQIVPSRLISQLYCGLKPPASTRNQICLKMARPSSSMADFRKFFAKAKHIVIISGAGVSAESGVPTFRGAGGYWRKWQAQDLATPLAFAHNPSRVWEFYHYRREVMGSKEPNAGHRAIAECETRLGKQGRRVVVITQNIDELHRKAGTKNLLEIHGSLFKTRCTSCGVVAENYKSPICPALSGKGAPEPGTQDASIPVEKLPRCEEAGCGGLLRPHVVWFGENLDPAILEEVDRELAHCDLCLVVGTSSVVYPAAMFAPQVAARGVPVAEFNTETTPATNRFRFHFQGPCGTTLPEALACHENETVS
# Active calls of the source: *; / = not tested or not shown.
SMILES,FGF22 binding,Statin myotox sup,E-sel inducer,FN deposition inh,rRNA inh HTS,SIRT5 inh
CCCCCOc1ccc(C(=O)NCCC(=O)NCCCC(=O)OCC)cc1,0,/,/,-2,-25*,-5
O=C(O)c1cc2n(n1)C(C(F)(F)F)CC(C1CC1)N2 (centres undefined),43*,/,0,2,8,1
CCc1ccc(CNC(=O)C2CCC(=O)N2C2CCCCC2)cc1 (centres undefined),/,0,/,-10,/,/
Fc1ccc(-c2csc(Nc3ccccn3)n2)cc1,0,154*,/,2,1,-1
CCOc1ccc(NC(=O)CN(C)C(=O)c2sc3ccccc3c2Cl)cc1OCC,0,0,0,-4,-29*,1
Cc1ccc(C)c(NC(=O)CSc2sc3c(O)cc(=O)[nH]c3c2C#N)c1,-1,19,0,-6,2,4
O=C(COC(=O)c1ccc2c(c1)OCO2)Nc1ncc(Cl)cc1Cl,0,/,/,3,13,/
O=C(COc1ccc(Br)cc1)N/N=C1/SCC(=O)N1Cc1ccco1,0,/,0,13,-23*,1
OCCC1CN(Cc2nc(-c3ccccc3)cs2)CCN1Cc1ccc(F)cc1 (centres undefined),43*,/,0,2,/,3
C[C@@H]1CN([C@H](C)CO)C(=O)c2cc(NC(=O)Nc3ccccc3)ccc2O[C@@H]1CN(C)Cc1ccccc1,0,17,1,-7,1,18*
C[C@@H]1CCCCO[C@@H](CN(C)C)[C@H](C)CN([C@@H](C)CO)C(=O)c2cc(NC(=O)CCC(F)(F)F)ccc2O1,0,-39,0,/,3,17*
Cc1ccc(S(=O)(=O)N[C@@H]2CC[C@@H](CCn3cc(C4CCCCC4)nn3)O[C@H]2CO)cc1,0,6,0,5,-2,1
CCC(=O)Nc1ccc2c(c1)C(=O)N(C)[C@@H]1CC[C@H](CC(=O)NC3CCCC3)O[C@@H]1CO2,0,10,0,-7,4,1
CCOC(=O)C(Cc1nc(OCc2ccccc2)cc(OCc2ccccc2)n1)=NO,0,4,0,-4,-34,2
O=C(C[C@H]1CC[C@@H]2[C@H](COC[C@H](O)CN2C(=O)Nc2ccc(Cl)cc2)O1)NCC1CC1,0,1,0,-11,-24*,1
CCOC(=O)/C=C(\C)Nc1cc(C)nn1-c1ccccc1,/,127*,/,-1,/,/
CC(C)C[C@H](NC(=O)c1ccc(OC2CCN(C(=O)C3CC3)CC2)cc1)C(N)=O,/,/,0,-3,4,0
COc1ccc(CNS(=O)(=O)c2ccc(F)cc2Br)cc1,0,12,0,2,-4,-3
COc1cc(CNCCCCO)ccc1OCc1ccccc1F,43,-3,/,8,14,-1
O=C(COC(=O)c1ccc(Cl)nc1)NCCc1ccc(Cl)cc1,0,1,0,-2,4,0
Cc1cc(/C=C(/C#N)c2cccc(F)c2)c(C)n1-c1cccnc1,0,25,/,/,-35*,-4
COc1cc(C=NNc2ccc(S(=O)(=O)Nc3ccccc3C(=O)O)cc2[N+](=O)[O-])ccc1O,1,4,/,-2,-6,22*
CS(=O)(=O)N(CC(=O)Nc1ccc(S(=O)(=O)N2CCCC2)cc1)c1ccccc1,43*,/,0,3,-3,-2
Cc1noc(C)c1NC(=O)N(C)C[C@@H]1OCCCC[C@H](C)Oc2ccc(NC(=O)Nc3ccc(F)cc3)cc2C(=O)N([C@@H](C)CO)C[C@@H]1C,-1,/,0,-6,-2,31*
C[C@@H]1CN([C@@H](C)CO)C(=O)c2cc(NC(=O)C3CCCCC3)ccc2O[C@@H](C)CCCCO[C@H]1CN(C)C,/,-9,0,/,2,/
SMILES,FGF22 binding,Statin myotox sup,E-sel inducer,FN deposition inh,rRNA inh HTS,SIRT5 inh
O=C(CCCCCN1C(=O)[C@@H]2Cc3ccccc3CN2C1=O)Nc1cccc(F)c1,0,17,4,-9,-35*,0
CC(/C=C1\SC(=S)N(NC(=O)c2ccc(C)cc2)C1=O)=C\c1ccccc1,/,2,/,/,/,/
COCC(=O)Nc1ccc2c(c1)C(=O)N(C)[C@H]1CC[C@@H](CC(=O)NCCc3ccccc3)O[C@H]1CO2,0,11,0,-18,-1,-2
Cc1ccc(C(=O)N/C(=C\c2ccc(-c3cccc([N+](=O)[O-])c3)o2)C(=O)NCCCN(C)C)cc1,0,-20,0,-2,-29*,4
C[C@H]1CCCCO[C@@H](CN(C)C(=O)CCC(F)(F)F)[C@@H](C)CN([C@@H](C)CO)C(=O)c2cc(NC(=O)C3CCCCC3)ccc2O1,0,/,0,6,-2,6
O=C(CC1CC1)Nc1ccc2c(c1)[C@@H]1C[C@@H](CC(=O)N3CCCCC3)O[C@@H](CO)[C@@H]1O2,0,2,0,-14,1,3
Cc1ccc(C2CC(c3cccs3)=NN2C(=O)c2ccco2)o1 (centres undefined),44*,/,/,1,-43,3
C[C@@H]1CN([C@@H](C)CO)C(=O)c2cc(NC(=O)c3ccncc3)ccc2O[C@H]1CN(C)Cc1ccc(Oc2ccccc2)cc1,-1,-78,0,10,-2,16*

# Screening results: PubChem, Broad Institute
